ChEMBL document CHEMBL4219235, “Novel fatty acid chain modified GLP-1 derivatives with prolonged in vivo glucose-lowering ability and balanced glucoregulatory activity” (Bioorg Med Chem, 2018)

Assays:
Albumin = Albumin (Homo sapiens, UniProt P02768); assay: Binding affinity to human serum albumin after 3 hrs by LC-MS/MS analysis; design: concentration or dose not given beside the values
Summary of the method: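 HSA was coupled to NHS-activated Sepharose (6–7 mg HSA/mL wet resin); an inactivated albumin-free resin served as control. Peptide (100 µg/mL in PBS) was incubated with each resin for 3 h at 25 °C. After centrifugation, unbound peptide in the supernatant was quantified by LC-MS/MS.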

[1] = target: Glucagon-like peptide 1 receptor (Homo sapiens, UniProt P43220); assay: Agonist activity at recombinant human GLP1 receptor expressed in HEK293 cells assessed as cAMP accumulation by TR-FRET assay; type: functional, cell-based
Chain of Glucagon-like peptide 1 receptor (P43220 whole entry): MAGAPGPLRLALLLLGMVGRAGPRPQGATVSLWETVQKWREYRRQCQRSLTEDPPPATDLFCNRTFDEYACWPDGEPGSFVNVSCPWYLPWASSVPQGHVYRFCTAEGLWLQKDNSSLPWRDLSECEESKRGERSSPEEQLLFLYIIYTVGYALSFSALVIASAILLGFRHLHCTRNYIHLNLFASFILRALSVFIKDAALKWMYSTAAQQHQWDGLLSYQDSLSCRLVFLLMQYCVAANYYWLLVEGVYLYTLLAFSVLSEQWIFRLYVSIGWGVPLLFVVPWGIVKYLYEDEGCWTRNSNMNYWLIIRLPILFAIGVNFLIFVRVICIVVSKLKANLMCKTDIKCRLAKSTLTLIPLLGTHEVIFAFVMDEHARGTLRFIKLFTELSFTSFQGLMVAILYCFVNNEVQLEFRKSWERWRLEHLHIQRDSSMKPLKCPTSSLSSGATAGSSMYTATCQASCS

Chain of Albumin (P02768 whole entry): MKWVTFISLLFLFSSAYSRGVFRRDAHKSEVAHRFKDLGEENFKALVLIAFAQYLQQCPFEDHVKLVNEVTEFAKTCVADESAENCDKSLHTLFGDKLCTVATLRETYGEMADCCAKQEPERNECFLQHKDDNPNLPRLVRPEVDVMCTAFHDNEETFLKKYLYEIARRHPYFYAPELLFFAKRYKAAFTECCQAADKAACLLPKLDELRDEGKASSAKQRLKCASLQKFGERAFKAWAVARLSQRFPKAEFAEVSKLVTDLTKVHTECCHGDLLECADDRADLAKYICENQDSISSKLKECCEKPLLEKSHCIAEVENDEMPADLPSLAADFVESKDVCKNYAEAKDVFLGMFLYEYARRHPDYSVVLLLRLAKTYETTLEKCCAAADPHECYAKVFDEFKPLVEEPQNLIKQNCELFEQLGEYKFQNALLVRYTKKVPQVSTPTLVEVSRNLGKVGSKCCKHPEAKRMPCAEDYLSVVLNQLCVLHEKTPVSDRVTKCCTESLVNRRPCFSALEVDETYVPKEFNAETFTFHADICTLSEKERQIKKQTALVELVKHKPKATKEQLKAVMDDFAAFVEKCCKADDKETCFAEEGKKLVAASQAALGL

Activity (Albumin) [%] | EC50 [1] [nM] | SMILES
28.5 | 0.0056 | CC[C@H](C)[C@H](NC(=O)[C@H](Cc1ccccc1)NC(=O)[C@H](CCC(=O)O)NC(=O)[C@H](CCCCN)NC(=O)[C@H](C)NC(=O)[C@H](C)NC(=O)[C@H](CCC(N)=O)NC(=O)CNC(=O)[C@H](CCC(=O)O)NC(=O)[C@H](CC(C)C)NC(=O)[C@H](Cc1ccc(O)cc1)NC(=O)[C@H](CO)NC(=O)[C@H](CSC1CC(=O)N(CCC(=O)O)C1=O)NC(=O)[C@@H](NC(=O)[C@H](CC(=O)O)NC(=O)[C@H](CO)NC(=O)[C@@H](NC(=O)[C@H](Cc1ccccc1)NC(=O)[C@@H](NC(=O)CNC(=O)[C@H](CCC(=O)O)NC(=O)CNC(=O)[C@@H](N)Cc1cnc[nH]1)[C@@H](C)O)[C@@H](C)O)C(C)C)C(=O)N[C@@H](C)C(=O)N[C@@H](Cc1c[nH]c2ccccc12)C(=O)N[C@@H](CC(C)C)C(=O)N[C@H](C(=O)N[C@@H](CCCCN)C(=O)NCC(=O)N[C@@H](CCCNC(=N)N)C(N)=O)C(C)C (stereo partly drawn)
65.1 | 0.0263 | CC[C@H](C)[C@H](NC(=O)[C@H](Cc1ccccc1)NC(=O)[C@H](CCC(=O)O)NC(=O)[C@H](CCCCN)NC(=O)[C@H](C)NC(=O)[C@H](C)NC(=O)[C@H](CCC(N)=O)NC(=O)CNC(=O)[C@H](CCC(=O)O)NC(=O)[C@H](CC(C)C)NC(=O)[C@H](Cc1ccc(O)cc1)NC(=O)[C@H](CO)NC(=O)[C@H](CSC1CC(=O)N(CCCCCCCCCCCC(=O)O)C1=O)NC(=O)[C@@H](NC(=O)[C@H](CC(=O)O)NC(=O)[C@H](CO)NC(=O)[C@@H](NC(=O)[C@H](Cc1ccccc1)NC(=O)[C@@H](NC(=O)CNC(=O)[C@H](CCC(=O)O)NC(=O)CNC(=O)[C@@H](N)Cc1cnc[nH]1)[C@@H](C)O)[C@@H](C)O)C(C)C)C(=O)N[C@@H](C)C(=O)N[C@@H](Cc1c[nH]c2ccccc12)C(=O)N[C@@H](CC(C)C)C(=O)N[C@H](C(=O)N[C@@H](CCCCN)C(=O)NCC(=O)N[C@@H](CCCNC(=N)N)C(N)=O)C(C)C (stereo partly drawn)
34.1 | 0.0093 | CC[C@H](C)[C@H](NC(=O)[C@H](Cc1ccccc1)NC(=O)[C@H](CCC(=O)O)NC(=O)[C@H](CCCCN)NC(=O)[C@H](C)NC(=O)[C@H](C)NC(=O)[C@H](CCC(N)=O)NC(=O)CNC(=O)[C@H](CCC(=O)O)NC(=O)[C@H](CC(C)C)NC(=O)[C@H](Cc1ccc(O)cc1)NC(=O)[C@H](CO)NC(=O)[C@H](CO)NC(=O)[C@@H](NC(=O)[C@H](CC(=O)O)NC(=O)[C@H](CO)NC(=O)[C@@H](NC(=O)[C@H](Cc1ccccc1)NC(=O)[C@@H](NC(=O)CNC(=O)[C@H](CCC(=O)O)NC(=O)CNC(=O)[C@@H](N)Cc1cnc[nH]1)[C@@H](C)O)[C@@H](C)O)C(C)C)C(=O)N[C@@H](C)C(=O)N[C@@H](Cc1c[nH]c2ccccc12)C(=O)N[C@@H](CC(C)C)C(=O)N[C@H](C(=O)N[C@@H](CCCCN)C(=O)NCC(=O)N[C@@H](CCCNC(=N)N)C(=O)N[C@@H](CSC1CC(=O)N(CCCCCC(=O)O)C1=O)C(N)=O)C(C)C (stereo partly drawn)
37.4 | 0.0143 | CC[C@H](C)[C@H](NC(=O)[C@H](Cc1ccccc1)NC(=O)[C@H](CCC(=O)O)NC(=O)[C@H](CCCCN)NC(=O)[C@H](C)NC(=O)[C@H](C)NC(=O)[C@H](CCC(N)=O)NC(=O)CNC(=O)[C@H](CCC(=O)O)NC(=O)[C@H](CC(C)C)NC(=O)[C@H](Cc1ccc(O)cc1)NC(=O)[C@H](CO)NC(=O)[C@H](CSC1CC(=O)N(CCCCCC(=O)O)C1=O)NC(=O)[C@@H](NC(=O)[C@H](CC(=O)O)NC(=O)[C@H](CO)NC(=O)[C@@H](NC(=O)[C@H](Cc1ccccc1)NC(=O)[C@@H](NC(=O)CNC(=O)[C@H](CCC(=O)O)NC(=O)CNC(=O)[C@@H](N)Cc1cnc[nH]1)[C@@H](C)O)[C@@H](C)O)C(C)C)C(=O)N[C@@H](C)C(=O)N[C@@H](Cc1c[nH]c2ccccc12)C(=O)N[C@@H](CC(C)C)C(=O)N[C@H](C(=O)N[C@@H](CCCCN)C(=O)NCC(=O)N[C@@H](CCCNC(=N)N)C(N)=O)C(C)C (stereo partly drawn)
